Assay results from ChEMBL document CHEMBL1130045, “7-Spiroindanyl derivatives of naltrexone and oxymorphone as selective ligands for delta opioid receptors” (J Med Chem, 1997).

Key:
[1] = organism: Mus musculus; assay: Compound was tested for the antagonist activity on the electrically stimulated mouse vas deferens using DADLE as delta opioid receptor agonist; format: functional
Procedure, shortened: (§1)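 Electrically stimulated guinea pig ileum (morphine, μ; ethylketazocine, κ) or mouse vas deferens (DADLE, δ). The test ligand is incubated with the tissue for 15 min, then the agonist curve is run with 100 nM antagonist present. Read-out is the IC50 ratio: agonist IC50 with antagonist divided by the control IC50 in the same preparation. Three or more replicates.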

[2] = organism: Mus musculus; assay: Compound was tested for agonistic activity on the electrically stimulated mouse vas deferens (MVD) at 1 uM; format: functional
[3] = molecular target: Kappa-type opioid receptor (Homo sapiens, UniProt P41145); assay: […]; format: functional
Kappa-type opioid receptor (Homo sapiens, UniProt P41145), sequence (P41145 whole entry): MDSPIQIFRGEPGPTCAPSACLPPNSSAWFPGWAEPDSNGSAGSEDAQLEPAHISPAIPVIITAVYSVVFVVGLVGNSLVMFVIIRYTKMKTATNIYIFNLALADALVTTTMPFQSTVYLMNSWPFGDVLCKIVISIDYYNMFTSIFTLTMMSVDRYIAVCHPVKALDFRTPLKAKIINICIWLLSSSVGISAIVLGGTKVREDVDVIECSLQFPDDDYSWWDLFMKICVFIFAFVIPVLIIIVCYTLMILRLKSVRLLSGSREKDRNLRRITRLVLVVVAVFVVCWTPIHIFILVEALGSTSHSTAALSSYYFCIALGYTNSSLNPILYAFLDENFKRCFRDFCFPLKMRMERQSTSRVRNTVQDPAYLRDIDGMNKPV

[4] = molecular target: Mu-type opioid receptor (Homo sapiens, UniProt P35372); assay: […]; format: functional
Mu-type opioid receptor (Homo sapiens, UniProt P35372), sequence (P35372 whole entry): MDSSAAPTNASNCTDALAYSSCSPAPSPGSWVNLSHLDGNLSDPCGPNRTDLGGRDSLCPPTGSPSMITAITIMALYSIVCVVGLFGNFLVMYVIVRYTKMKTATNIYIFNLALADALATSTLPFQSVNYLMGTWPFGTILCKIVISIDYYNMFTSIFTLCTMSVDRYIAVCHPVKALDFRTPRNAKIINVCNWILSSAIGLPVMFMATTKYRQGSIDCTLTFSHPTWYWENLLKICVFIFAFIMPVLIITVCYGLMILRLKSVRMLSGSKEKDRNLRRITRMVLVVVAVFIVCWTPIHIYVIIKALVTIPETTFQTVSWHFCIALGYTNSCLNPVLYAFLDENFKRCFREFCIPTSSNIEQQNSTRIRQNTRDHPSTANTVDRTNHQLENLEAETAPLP

[5] = molecular target: Delta-type opioid receptor (Homo sapiens, UniProt P41143); assay: […]; format: functional
Delta-type opioid receptor (Homo sapiens, UniProt P41143), sequence (P41143 whole entry): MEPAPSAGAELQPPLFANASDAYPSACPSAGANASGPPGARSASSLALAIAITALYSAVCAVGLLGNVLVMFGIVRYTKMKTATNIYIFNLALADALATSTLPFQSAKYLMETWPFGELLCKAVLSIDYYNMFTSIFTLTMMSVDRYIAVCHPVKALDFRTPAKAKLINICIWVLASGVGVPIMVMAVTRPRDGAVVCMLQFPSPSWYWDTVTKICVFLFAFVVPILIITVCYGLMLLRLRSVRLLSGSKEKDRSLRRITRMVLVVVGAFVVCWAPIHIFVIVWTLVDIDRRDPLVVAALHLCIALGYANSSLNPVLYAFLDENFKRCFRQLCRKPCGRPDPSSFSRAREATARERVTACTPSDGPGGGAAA

[6] = organism: Cavia porcellus; assay: Compound was tested for agonistic activity on the electrically stimulated guinea pig ileum (GPI) at 1 uM; format: functional
[7] = molecular target: Opioid receptors; mu & delta (Homo sapiens) (UniProt P41143+P35372); assay: Antagonist selectivity ratio measured as delta IC50 to that of mu receptor IC50 values.; format: functional
Opioid receptors; mu & delta (Homo sapiens), sequence (P35372 whole entry, looked up): as the sequence (P35372 whole entry) above
Opioid receptors; mu & delta (Homo sapiens), sequence (P41143 whole entry, looked up): as the sequence (P41143 whole entry) above
Procedure, shortened: (§2)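 Derived from the tissue antagonism data. The δ IC50 ratio (DADLE, mouse vas deferens) is divided by the μ (morphine) or κ (ethylketazocine) IC50 ratio from guinea pig ileum, each ratio measured at 100 nM antagonist. An IC50 ratio below unity is set to a minimum of 1 in the calculation.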

[8] = molecular target: Kappa-type opioid receptor (Mus musculus) (UniProt P33534); assay: Compound was tested for its ability to antagonize the antinociceptive effect of U-69,594 (kappa opioid receptor agonist) in mice; format: functional
Kappa-type opioid receptor (Mus musculus), sequence (P33534 whole entry): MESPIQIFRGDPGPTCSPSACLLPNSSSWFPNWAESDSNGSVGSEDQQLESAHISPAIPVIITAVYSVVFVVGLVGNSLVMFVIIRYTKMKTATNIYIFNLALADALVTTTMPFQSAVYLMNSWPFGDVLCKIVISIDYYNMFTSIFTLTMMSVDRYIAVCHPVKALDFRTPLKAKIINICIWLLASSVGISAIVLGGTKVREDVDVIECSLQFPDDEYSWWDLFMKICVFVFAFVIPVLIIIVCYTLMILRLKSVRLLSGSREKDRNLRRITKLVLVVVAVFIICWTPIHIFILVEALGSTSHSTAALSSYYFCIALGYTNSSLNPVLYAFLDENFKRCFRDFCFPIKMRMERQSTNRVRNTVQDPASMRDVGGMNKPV

[9] = molecular target: Mu-type opioid receptor (Mus musculus) (UniProt P42866); assay: Compound was tested for its ability to antagonize the antinociceptive effect of morphine (mu opioid receptor agonist) in mice; format: functional
Mu-type opioid receptor (Mus musculus), sequence (P42866 whole entry): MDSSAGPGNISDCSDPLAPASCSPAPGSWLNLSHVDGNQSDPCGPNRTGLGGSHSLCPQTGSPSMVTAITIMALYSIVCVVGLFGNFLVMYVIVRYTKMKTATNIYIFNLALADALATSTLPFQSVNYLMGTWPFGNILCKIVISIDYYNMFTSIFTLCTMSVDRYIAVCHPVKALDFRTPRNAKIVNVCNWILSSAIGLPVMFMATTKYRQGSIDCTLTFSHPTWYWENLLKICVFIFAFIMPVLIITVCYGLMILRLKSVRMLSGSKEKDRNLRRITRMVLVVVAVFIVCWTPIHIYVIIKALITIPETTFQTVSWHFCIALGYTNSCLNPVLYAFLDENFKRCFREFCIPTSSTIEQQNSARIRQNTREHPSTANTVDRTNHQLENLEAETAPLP
Procedure, shortened: (§3)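 Tail-flick antinociception in ICR mice. Antagonist is given icv at 5 or 10 nmol, timed so its 20 min peak effect falls at the centre of the observation period. Agonists are DPDPE and DSLET icv, and morphine sc. Read-out is the agonist ED50 with antagonist divided by the control ED50, with 95% confidence limits.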

[10] = molecular target: Delta-type opioid receptor (Mus musculus) (UniProt P32300); assay: Compound was tested for its ability to antagonize the antinociceptive effect of DSLET (delta-2 opioid receptor agonist) in mice; format: functional; procedure, shortened: as §3
Delta-type opioid receptor (Mus musculus), sequence (P32300 whole entry): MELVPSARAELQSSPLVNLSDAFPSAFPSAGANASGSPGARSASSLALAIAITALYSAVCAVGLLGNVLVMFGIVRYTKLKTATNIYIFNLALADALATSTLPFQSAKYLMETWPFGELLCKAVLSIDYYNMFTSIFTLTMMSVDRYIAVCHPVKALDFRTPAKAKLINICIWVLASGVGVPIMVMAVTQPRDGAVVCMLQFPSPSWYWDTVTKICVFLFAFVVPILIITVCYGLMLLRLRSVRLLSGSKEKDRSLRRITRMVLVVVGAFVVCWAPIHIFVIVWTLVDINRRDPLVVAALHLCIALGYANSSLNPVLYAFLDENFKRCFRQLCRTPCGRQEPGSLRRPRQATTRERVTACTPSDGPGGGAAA

[11] = molecular target: Kappa-type opioid receptor (Cavia porcellus) (UniProt P41144); assay: Antagonist activity against electrically stimulated guinea pig ileum using ethylketazocine (EK) as kappa opioid receptor agonist; format: functional, tissue-based; procedure, shortened: as §1
Kappa-type opioid receptor (Cavia porcellus), sequence (P41144 whole entry): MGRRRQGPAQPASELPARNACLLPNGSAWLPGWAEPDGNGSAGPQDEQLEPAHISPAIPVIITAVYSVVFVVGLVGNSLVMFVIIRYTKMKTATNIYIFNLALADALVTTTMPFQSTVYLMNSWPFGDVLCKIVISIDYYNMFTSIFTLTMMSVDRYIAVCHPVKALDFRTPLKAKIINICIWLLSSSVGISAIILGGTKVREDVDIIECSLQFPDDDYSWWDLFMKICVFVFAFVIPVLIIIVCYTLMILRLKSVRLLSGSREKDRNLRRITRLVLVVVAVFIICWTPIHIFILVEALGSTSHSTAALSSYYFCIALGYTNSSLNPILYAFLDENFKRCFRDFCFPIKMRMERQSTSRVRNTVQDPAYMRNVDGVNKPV

[12] = molecular target: Mu-type opioid receptor (Cavia porcellus) (UniProt P97266); assay: Antagonist activity against electrically stimulated guinea pig ileum using morphine (M) as mu opioid receptor agonist; format: functional, tissue-based; procedure, shortened: as §1
Mu-type opioid receptor (Cavia porcellus), sequence (P97266 whole entry): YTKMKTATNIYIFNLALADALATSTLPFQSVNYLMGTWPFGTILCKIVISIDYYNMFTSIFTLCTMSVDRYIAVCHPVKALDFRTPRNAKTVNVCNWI

[13] = molecular target: Opioid receptors; mu & kappa (Homo sapiens) (UniProt P41145+P35372); assay: Antagonist selectivity ratio measured as delta IC50 to that of mu kappa IC50 values.; format: functional; procedure, shortened: as §2
Opioid receptors; mu & kappa (Homo sapiens), sequence (P35372 whole entry, looked up): as the sequence (P35372 whole entry) above
Opioid receptors; mu & kappa (Homo sapiens), sequence (P41145 whole entry, looked up): as the sequence (P41145 whole entry) above

[14] = molecular target: Kappa-type opioid receptor (Mus musculus, UniProt P33534); assay: […]; format: functional
Kappa-type opioid receptor (Mus musculus, UniProt P33534), sequence (P33534 whole entry): as the sequence (P33534 whole entry) above
Procedure, shortened: (§4)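 Competition binding in ICR mouse brain membranes, using a modified Werling procedure. Radioligands are [3H]naltrindole for δ, [3H]DAMGO for μ and [3H]U69593 for κ. Ki values are derived from the competition curves.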

[15] = molecular target: Mu-type opioid receptor (Mus musculus, UniProt P42866); assay: […]; format: functional; procedure, shortened: as §4
Mu-type opioid receptor (Mus musculus, UniProt P42866), sequence (P42866 whole entry): as the sequence (P42866 whole entry) above

[16] = molecular target: T1, Delta-type opioid receptor (Mus musculus, UniProt P32300); assay: […]; format: functional; procedure, shortened: as §4
T1 sequence (P32300 whole entry): as the sequence (P32300 whole entry) above

[17] = molecular target: Delta-type opioid receptor (Mus musculus) (UniProt P32300); assay: Compound was tested for its ability to antagonize the antinociceptive effect of DPDPE (delta-1 opioid receptor agonist) in mice; format: functional; procedure, shortened: as §3
[18] = organism: Mus musculus; assay: Compound was tested for agonistic activity on the electrically stimulated mouse vas deferens (MVD); format: functional, organism-based
[19] = molecular target: T1, Delta-type opioid receptor; assay: The compound tested for […] against [3H]- NT1 (Opioid receptor delta 1) opioid receptor; procedure, shortened: as §4
[20] = organism: Cavia porcellus; assay: Compound was tested for agonistic activity on the electrically stimulated guinea pig ileum (GPI); format: functional, organism-based

Compound	IC50 ratio [1]	Max response [2]	Ki [3]	Ki [4]	Ki [5]	Max response [6]	IC50 ratio [7]	ED50 ratio [8]	ED50 ratio [9]	ED50 ratio [10]	IC50 ratio [11]	IC50 ratio [12]	IC50 ratio [13]	Ki [14]	Ki [15]	Ki [16]	ED50 ratio [17]	IC50 [18]	Ki [19]	IC50 [20]
O=C1[C@@H]2Oc3c(O)ccc4c3[C@@]23CCN(CC2CC2)[C@H](C4)[C@]3(O)CC12Cc1ccccc1C2	130	-8%	> 3000 nM	1.53 nM	0.25 nM	16%	–	–	–	–	–	–	–	–	–	–	–	–	–	–
O=C1C2Oc3c(O)ccc4c3C23CCN(CC2CC2)C(C4)[C@]3(O)CC12Cc1cc3ccccc3cc1C2 (stereo not given in full)	48	4.9%	–	–	–	52%	14.1	0.8	0.8	1.5	0.24	3.4	48	1030 nM	7.81 nM	Non-competitive inhibition	4.4	–	–	–
O=C1/C(=C/c2ccccc2)C[C@@]2(O)[C@H]3Cc4ccc(O)c5c4[C@@]2(CCN3CC2CC2)[C@H]1O5	–	–	–	–	–	–	–	1.2	0.8	0.91	–	–	–	–	–	–	7.2	–	–	–
CN1CC[C@]23c4c5ccc(O)c4O[C@H]2C(=O)C2(Cc4ccccc4C2)C[C@@]3(O)[C@H]1C5 [SPIROINDANYLOXYMORPHONE]	–	–	> 3000 nM	14.3 nM	2.75 nM	55%	–	–	–	–	0.99	1.2	–	–	–	–	–	23 nM	–	–
O=C1C2Oc3c(O)ccc4c3C23CCN(CC2CC2)C(C4)[C@]3(O)CC12Cc1ccc3ccccc3c1C2 (stereo not given in full)	25	14%	–	–	–	13.9%	25	–	–	–	1.7	1	14.7	–	–	–	–	–	–	–
COc1cccc2c1CC1(C2)C[C@@]2(O)C3Cc4ccc(O)c5c4C2(CCN3CC2CC2)C(O5)C1=O (stereo not given in full)	85	-18%	–	–	–	-4.5%	13.7	3.4	2.5	4.3	2.4	6.2	35	> 3000 nM	0.44 nM	0.028 nM	5.6	–	–	–
O=C1C2Oc3c(O)ccc4c3C23CCN(CC2CC2)C(C4)[C@]3(O)CC12Cc1cccc3cccc(c13)C2 (stereo not given in full)	12.6	17.6%	–	–	–	11.2%	12.6	–	–	–	0.78	0.93	12.6	–	–	–	–	–	–	–
COc1ccc2c(c1)CC1(C2)C[C@@]2(O)C3Cc4ccc(O)c5c4C2(CCN3CC2CC2)C(O5)C1=O (stereo not given in full)	11.8	0.6%	–	–	–	-52%	1.7	–	–	–	2.8	6.9	4.2	–	–	–	–	–	–	–
CN1CCC23c4c5ccc(O)c4OC2C(=O)C2(Cc4cc6ccccc6cc4C2)C[C@@]3(O)C1C5 (stereo not given in full)	1.1	57%	–	–	–	13.4%	1	3	2	0.9	1.2	0.58	1	> 3000 nM	125 nM	–	1.5	–	31.6 nM	–
COc1cccc2c1CC1(C2)C[C@@]2(O)C3Cc4ccc(O)c5c4C2(CCN3C)C(O5)C1=O (stereo not given in full)	–	–	–	–	–	–	–	–	–	–	–	–	–	> 3000 nM	9.24 nM	5.49 nM	–	27 nM	–	148 nM
